Converted amounts (≈) assume the structure as drawn. Each block holds one compound with its values, some of them ahead of it. The source made the active and inactive calls. The calls are words filed in the database; no cut-off is given here.
Tests used:
Acinetobacter baumannii [1] = assay: Antibacterial activity against Acinetobacter baumannii by broth dilution assay; format: functional
Summary of the method: (§1)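 MIC99 by broth-dilution assay; antibacterial and culture details are in the Supporting Information.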

Erythrocyte = assay: Hemolytic activity against human RBC incubated for 1 hr; format: ADME, cell-based
Klebsiella pneumoniae [2] = assay: Antibacterial activity against Klebsiella pneumoniae by broth dilution assay; format: functional; summary of the method: as §1
Escherichia coli [3] = assay: Antibacterial activity against Escherichia coli by broth dilution assay; format: functional; summary of the method: as §1
A549 = assay: Cytotoxicity against human A549 cells incubated for 48 hrs by MTT assay; format: cell-based; conditions: a549, 48 h
Escherichia coli [4] = assay: Antibiofilm activity against Escherichia coli isolate 6/23 infected in BALB/c mouse implanted subcutaneously with compound treated catheters followed by infection at incision site; format: functional, organism-based
Cell membrane [5] = assay: Binding affinity to bacterial cell membrane assessed as Ka1 by SPR assay; format: cell membranes; conditions: Bacteria
Summary of the method: (§2)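 Surface plasmon resonance of compound binding to bacterial membranes. K1, K2 and overall KA were calculated from the sensorgrams. Average of three replicates.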

Escherichia coli [6] = assay: Antibiofilm activity against Escherichia coli after 24 hrs by propidium iodide uptake based FACS analysis; format: functional, organism-based
Escherichia coli [7] = assay: Antibacterial activity against Escherichia coli isolate 6/23 by broth dilution assay; format: functional
Escherichia coli [8] = assay: Induction of membrane permeabilization in Escherichia coli by SYTO9-PI staining based fluorescence microscopy; format: organism-based; conditions: Cell membrane
Escherichia coli [9] = assay: Antibacterial activity against Escherichia coli isolate 9/203 by broth dilution assay; format: functional
Escherichia coli [10] = assay: Induction of cell membrane disruption in Escherichia coli assessed as pore network disruption by SEM assay; format: functional, organism-based
Escherichia coli [11] = assay: Induction of cell membrane disruption in Escherichia coli assessed as extracellular architecture disruption by SEM assay; format: functional, organism-based
Escherichia coli [12] = assay: Antibacterial activity against Escherichia coli isolate 6/38 by broth dilution assay; format: functional
Acinetobacter baumannii [13] = assay: Antibacterial activity against Acinetobacter baumannii isolate 4/307 by broth dilution assay; format: functional
Escherichia coli [14] = assay: Antibacterial activity against Escherichia coli isolate 6/27 by broth dilution assay; format: functional
Escherichia coli [15] = assay: Antibiofilm activity against Escherichia coli assessed as reduction in colony forming units after 24 hrs by crystal violet-based assay; format: functional, organism-based
Escherichia coli [16] = assay: Bactericidal activity against stationary form of Escherichia coli assessed as reduction in colony forming units by fluorescent based time-kill assay; format: functional, organism-based
Klebsiella pneumoniae [17] = assay: Antibacterial activity against Klebsiella pneumoniae isolate 8/407 by broth dilution assay; format: functional
[18] = Critical micellar concentration of the compound; format: physicochemical
Cell membrane [19] = assay: Binding affinity to bacterial cell membrane assessed as KA by SPR assay; format: cell membranes; conditions: Bacteria; summary of the method: as §2
Escherichia coli [20] = assay: Ratio of antimicrobial activity against Escherichia coli using 10^12 CFU/ml bacterial inoculum by broth dilution assay to antimicrobial activity against Escherichia coli by broth dilution assay; format: functional
Summary of the method: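 MIC99 against E. coli was measured by broth dilution at a range of inoculum densities up to 10¹² CFU/mL, in four replicates. Results were expressed as fold change in MIC99 relative to the standard inoculum.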

Escherichia coli [21] = assay: Antibiofilm activity against Escherichia coli isolate 6/23 exposed to compound-coated catheters assessed as reduction in colony forming units incubated for 3 days; format: functional, organism-based
Acinetobacter baumannii [22] = assay: Antibacterial activity against Acinetobacter baumannii isolate 1/303 by broth dilution assay; format: functional
Escherichia coli [23] = assay: Antibacterial activity against Escherichia coli isolate 6/23 infected in wound areas of BALB/c mouse assessed as reduction in colony forming units at 40 mg/kg dosed thrice daily for 4 days starting 6 hrs post infection and measured on day 5; format: functional, organism-based
Escherichia coli [24] = assay: Antibiofilm activity against Escherichia coli assessed as reduction in biomass levels after 24 hrs by SYT09-propidium iodide based confocal microscopy; format: functional, organism-based
Summary of the method: (§3)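 Treated E. coli biofilms stained with SYTO9 (all cells) and PI (dead cells) and imaged by confocal laser scanning microscopy. Biofilm thickness quantified against untreated. Mean ± SD of three replicates, unpaired two-tailed t-test.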

Escherichia coli [25] = assay: Bactericidal activity against persistent form of Escherichia coli assessed as reduction in colony forming units by fluorescent based time-kill assay; format: functional, organism-based
[26] = Selectivity index, ratio of IC50 for human A549 cells to MIC99 for Escherichia coli; format: toxicity; conditions: read-out: Selectivity Index
Escherichia coli [27] = assay: Antibiofilm activity against Escherichia coli assessed as biofilm thickness after 24 hrs (reference value: >8 micrometer); format: functional; summary of the method: as §3
Lipopolysaccharide (LPS) [28] = assay: Displacement of dansyl-polymyxin B from LPS of bacterial cell membrane by fluorescence spectrophotometry; conditions: Bacteria
Summary of the method: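 Dansyl-polymyxin B–LPS complexes titrated with compound; rise in dansyl fluorescence from displacement measured. Mean ± SD of three replicates, unpaired two-tailed t-test.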

Klebsiella pneumoniae [29] = assay: Antibacterial activity against Klebsiella pneumoniae isolate 7/47 by broth dilution assay; format: functional
Escherichia coli [30] = assay: Antibiofilm activity against Escherichia coli assessed as reduction in colony forming units at 64 uM after 24 hrs by crystal violet-based assay relative to control; format: functional
Escherichia coli [31] = assay: Induction of membrane permeabilization in Escherichia coli at 8 uM after 30 mins DiSC2-fluorescence based assay; format: organism-based; conditions: Cell membrane
Summary of the method: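 DiSC2(5)-loaded E. coli treated at 8 µM; depolarization-driven fluorescence increase followed over time. Average of three replicates.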

Acinetobacter baumannii [32] = assay: Antibacterial activity against Acinetobacter baumannii isolate 5/321 by broth dilution assay; format: functional
Escherichia coli [33] = assay: Bactericidal activity against Escherichia coli assessed as reduction in colony forming units at 1 times MIC99 concentration after 6 hrs by fluorescent based time-kill assay; format: functional, organism-based
Escherichia coli [34] = assay: Bactericidal activity against Escherichia coli assessed as reduction in colony forming units at 4 times MIC99 concentration after 90 mins by fluorescent based time-kill assay
Escherichia coli [35] = assay: Antimicrobial activity against compound-pre-treated Escherichia coli by broth dilution assay based drug resistance development assay; format: functional, organism-based
Summary of the method: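 E. coli pre-treated with compound, then MIC₉₉ redetermined by broth-dilution assay in four replicates; reported as fold change in MIC₉₉ relative to starting value to assess resistance development.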

Acinetobacter baumannii [36] = assay: Antibacterial activity against Acinetobacter baumannii isolate 4/202 by broth dilution assay; format: functional
Klebsiella pneumoniae [37] = assay: Antibacterial activity against Klebsiella pneumoniae isolate 8/307 by broth dilution assay; format: functional
Escherichia coli [38] = assay: Antibacterial activity against Escherichia coli XEN 14 infected in wound areas of BALB/C mouse assessed as reduction in bacterial load at 40 mg/kg administered thrice daily for 4 days starting 6 hrs post infection and measured on day 5 by bioluminescence imaging analysis; format: functional, organism-based
[39] = Selectivity index, ratio of HC50 for human RBC to MIC99 for Escherichia coli; format: toxicity; conditions: human red blood cells (RBC), read-out: Selectivity Index
Escherichia coli [40] = assay: Antibacterial activity against Escherichia coli isolate 9/44 by broth dilution assay; format: functional
Escherichia coli [41] = assay: Induction of membrane permeabilization in Escherichia coli in presence of 1.9 to 1000 ug/ml LPS by propidium iodide uptake based FACS analysis; format: organism-based; conditions: Cell membrane
Summary of the method: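 E. coli was treated with compound in the presence of graded LPS and stained with propidium iodide. The percentage of PI-positive cells was measured by flow cytometry.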

Cell membrane [42] = assay: Binding affinity to bacterial cell membrane assessed as K1 by SPR assay; format: cell membranes; conditions: Bacteria; summary of the method: as §2
Acinetobacter baumannii [43] = assay: Antibacterial activity against Acinetobacter baumannii isolate 5/412 by broth dilution assay; format: functional
Escherichia coli [44] = assay: Antibiofilm activity against Escherichia coli assessed as reduction in biomass levels at 64 uM after 24 hrs by crystal violet-based assay relative to control; format: functional; design: scale not given: the % may be the effect or the level left
Summary of the method: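 Pre-formed E. coli biofilms treated 24 h with varying doses; biomass quantified by crystal violet staining relative to untreated. Mean ± SD of three replicates, unpaired two-tailed t-test.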

Lipopolysaccharide (LPS) [45] = assay: Binding affinity to bacterial LPS by BODIPY-LPS based fluorescence assay; conditions: Bacteria
Summary of the method: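 BODIPY-conjugated LPS aggregates titrated with compound; fluorescence increase from aggregate disintegration recorded. Mean ± SD of three replicates, unpaired two-tailed t-test.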

Escherichia coli [46] = assay: Induction of membrane permeabilization in Escherichia coli at 32 uM by propidium iodide uptake based FACS analysis; format: organism-based; conditions: Cell membrane
Summary of the method: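 E. coli treated at 32 µM, PI-stained, and PI-positive cells counted by flow cytometry. Mean ± SD of four replicates, unpaired two-tailed t-test.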

Cell membrane [47] = assay: Binding affinity to bacterial cell membrane assessed as Kd2 by SPR assay; format: cell membranes; conditions: Bacteria; summary of the method: as §2
Cell membrane [48] = assay: Binding affinity to bacterial cell membrane assessed as K2 by SPR assay; format: cell membranes; conditions: Bacteria; summary of the method: as §2
Klebsiella pneumoniae [49] = assay: Antibacterial activity against Klebsiella pneumoniae isolate 12823 by broth dilution assay; format: functional
[50] = Binding affinity to DPH-doped model gram negative bacterial membrane (LPS/DPPE/DMPG lipids) assessed as increase in membrane fluidity by fluorescence anisotrophy
Summary of the method: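 Vesicles of LPS, DPPE and DMPG doped with DPH were incubated with compound, and the change in DPH fluorescence anisotropy was recorded. Mean ± SD of three replicates, unpaired two-tailed t-test.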

Escherichia coli [51] = assay: Induction of cell morphology changes in Escherichia coli at 8 uM by TEM assay; format: functional, organism-based
Summary of the method: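 E. coli treated at 8 µM, sampled at different times and imaged by transmission electron microscopy beside untreated cells.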

Cell membrane [52] = assay: Binding affinity to bacterial cell membrane assessed as Kd1 by SPR assay; format: cell membranes; conditions: Bacteria; summary of the method: as §2
Escherichia coli [53] = assay: Induction of membrane permeabilization in Escherichia coli at 8 uM after 40 mins by NPN-fluorescence based assay; format: organism-based; conditions: Cell membrane
Summary of the method: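 NPN-stained E. coli incubated with compound at 8 µM; outer-membrane permeabilization followed as NPN fluorescence over time. Average of three replicates.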

MIC99 (Acinetobacter baumannii [1]): 16 µM (≈ 16.1 µg/mL)
MIC99 (Klebsiella pneumoniae [2]): 16 µM (≈ 16.1 µg/mL)
MIC99 (Escherichia coli [3]): 8 µM (≈ 8.07 µg/mL)
Compound: CC[C@H](C)[C@H](N)C(=O)NCC(=O)O[C@@H]1CC[C@@]2(C)[C@@H](C1)C[C@@H](OC(=O)CNC(=O)[C@@H](N)[C@@H](C)CC)[C@@H]1[C@@H]2C[C@H](OC(=O)CNC(=O)[C@@H](N)[C@@H](C)CC)[C@]2(C)[C@@H]([C@H](C)CCC(=O)OCc3ccccc3)CC[C@@H]12
Activity (Erythrocyte): Toxic
Activity (A549): Toxic

Compound: CC(C)[C@H](N)C(=O)NCC(=O)O[C@@H]1CC[C@@]2(C)[C@@H](C1)C[C@@H](OC(=O)CNC(=O)[C@@H](N)C(C)C)[C@@H]1[C@@H]2C[C@H](OC(=O)CNC(=O)[C@@H](N)C(C)C)[C@]2(C)[C@@H]([C@H](C)CCC(=O)OCc3ccccc3)CC[C@@H]12.Cl.Cl.Cl
Activity (Escherichia coli [4]): Active
K (Cell membrane [5]): 2.41 ×10⁴ /Ms
Activity (Escherichia coli [6]): Active
MIC99 (Escherichia coli [7]): 8 µM
MIC99 (Acinetobacter baumannii [1]): 16 µM
Activity (Escherichia coli [8]): Active
MIC99 (Escherichia coli [9]): 8 µM
Activity (Escherichia coli [10]): Active
Activity (Escherichia coli [11]): Active
MIC99 (Escherichia coli [12]): 4 µM
MIC99 (Acinetobacter baumannii [13]): 16 µM
MIC99 (Escherichia coli [14]): 4 µM
Activity (Escherichia coli [15]): Dose-dependent effect
Activity (Escherichia coli [16]): Active
MIC99 (Klebsiella pneumoniae [17]): 8 µM
CMC [18]: > 100 µM
KA (Cell membrane [19]): 9.6 ×10⁷ /M
Ratio (Escherichia coli [20]): 2
Activity (Escherichia coli [21]): Active
MIC99 (Klebsiella pneumoniae [2]): 16 µM
MIC99 (Acinetobacter baumannii [22]): 16 µM
Activity (Escherichia coli [23]): Active
Activity (Escherichia coli [24]): Active
Activity (Escherichia coli [25]): Active
selectivity ratio [26]: 6 to 7
Activity (Escherichia coli [27]): 3 um
inhibition (Lipopolysaccharide (LPS) [28]): Active
MIC99 (Klebsiella pneumoniae [29]): 4 µM
log(activity) (Escherichia coli [30]): 8
MIC99 (Escherichia coli [3]): 8 µM
Activity (Escherichia coli [31]): Active
MIC99 (Acinetobacter baumannii [32]): 4 µM
Activity (Escherichia coli [33]): inactive
Activity (Escherichia coli [34]): Active
Activity (Escherichia coli [35]): Active
MIC99 (Acinetobacter baumannii [36]): 8 µM
MIC99 (Klebsiella pneumoniae [37]): 8 µM
Activity (Escherichia coli [38]): Active
selectivity ratio [39]: 6 to 7
MIC99 (Escherichia coli [40]): 8 µM
Activity (Escherichia coli [41]): inactive
K (Cell membrane [42]): 4.06 ×10⁵ /M
MIC99 (Acinetobacter baumannii [43]): 4 µM
Activity (Escherichia coli [44]): 90%
Activity (Lipopolysaccharide (LPS) [45]): Active
Activity (Escherichia coli [46]): Active
K (Cell membrane [47]): 4.19 ×10⁻⁵ /s
K (Cell membrane [48]): 2.39 ×10² /M
MIC99 (Klebsiella pneumoniae [49]): 8 µM
Activity [50]: Active
Activity (Escherichia coli [51]): Active
K (Cell membrane [52]): 6 ×10⁻² /s
Activity (Escherichia coli [53]): Active

Compound: NC[C@@H]1O[C@H](O[C@H]2[C@@H](O)[C@H](O[C@@H]3[C@@H](O)[C@H](N)C[C@H](N)[C@H]3O[C@H]3O[C@H](CN)[C@@H](O)[C@H](O)[C@H]3N)O[C@@H]2CO)[C@H](N)[C@@H](O)[C@@H]1O
Activity (Escherichia coli [35]): inactive

Source: ChEMBL document CHEMBL4411332, “Deciphering the Role of Intramolecular Networking in Cholic Acid-Peptide Conjugates on the Lipopolysaccharide Surface in Combating Gram-Negative Bacterial Infections” (J Med Chem, 2019)
